Screens deposited in PubChem BioAssay by several laboratories.
CSN deneddyl inh: inhibitors of CSN-mediated cullin deneddylation, primary screen, biochemical, fluorescence polarization, uHTS; Purified CSN, SCF-Nedd8-OG deneddylation; inhibition, % at 12.5 µM; 360,000 compounds, 0.38% hits;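 active means pattern-corrected inhibition above about 35%, with an unprinted fluorescence ratio check between 0.5 and 1.5, limit read from the data, passing the limit was not always enough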
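Assay system: Purified human Csn5 enzyme expressed in HEK293T cells | Amount: Enzyme 0.24 nM | Measured by: Fluorescence polarization readout | Medium: Tris/NaCl/DTT buffer, pH 7.5 | Compound dosing: One concentration, 12.5 µM, 0.25% DMSO | Times: 90 min incubation of compound, enzyme and substrate at room temperature | Control set: no-enzyme wells high, enzyme-with-substrate wells low | Read-out: % inhibition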
HNF4A DNA FP: change in binding of human HNF4A to DNA, primary screen, biochemical, fluorescence polarization, FITC-DNA; activity change, % at 10 µM; Hepatocyte nuclear factor 4-alpha (Homo sapiens), P41235; 360,000 compounds, 0.3% hits; 1 h; AID 1224865, 2016; in the data active means activity change above about 30%, passing the limit was not always enough
PREPL inh: PREPL enzyme inhibitors, primary screen, biochemical, fluorescence polarization; Prolyl endopeptidase-like (Homo sapiens), Q4J6C6; recombinant PREPL, fluorescence polarization activity-based probe; inhibition, % at 5.96 µM; 320,000 compounds, 0.68% hits; in the data active means inhibition above about 43%
Neddyl block: inhibitors of cullin neddylation, primary screen, biochemical, TR-FRET, uHTS, NAE and Ubc12 | NEDD8-conjugating enzyme Ubc12 (Homo sapiens) + NEDD8-activating enzyme E1 regulatory … | inhibition, % at 25 µM | 360,000 compounds, 0.58% hits; in the data active means inhibition above about 36%
Rpn11 inh: Rpn11 (PSMD14) deubiquitinase inhibitors, primary screen, biochemical, fluorescence polarization, uHTS | AID 588493, 2011 | human 26S proteasome, Ub4-pepOG fluorescence polarization; 20S core pre-blocked with epoxomicin | inhibition, % at 20 µM | 26S proteasome non-ATPase regulatory subunit 14 (Homo sapiens), O00487 | 360,000 compounds, 0.59% hits;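 active means inhibition at 20 µM, scaled to each plate's controls, above about 33%, limit read from the data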
TbMetRS inhib: T. brucei MetRS inhibitors, primary screen, biochemical, luminescence | inhibition, % at 11.9 µM | 360,000 compounds, 0.4% hits | methionyl-tRNA synthetase (Trypanosoma brucei brucei) | purified T. brucei MetRS, ATP depletion, Kinase-Glo luminescence;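 active means inhibition above a per-plate cutoff of the control wells' mean inhibition plus 3 SD, cut at about 5.5% in these data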
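Material: T. brucei methionyl-tRNA synthetase, purified; reagent: substrates ATP, L-methionine and bulk Escherichia coli tRNA; dosing: 11.9 µM single point; timing: 15 min plus 2 h at 25 °C; detection: luminescence of leftover ATP; evaluation: % inhibition; control set: DMSO-only wells as low control; replicates: singlicate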
Rpn11 inh conf: Rpn11 (PSMD14) deubiquitinase inhibitors, confirmation, biochemical, fluorescence polarization, single concentration | shares compounds with Rpn11 inh | purified human 26S proteasome, Ub4-pepOG fluorescence polarization; proteasome pretreated with epoxomicin | inhibition, % at 20 µM | 1,900 compounds, 29% hits
MMP-2 counter-1: MMP-2 enzyme inhibition, confirmation, counter-screen for RPN11 inhibitor project, biochemical, fluorescence, single concentration; shares compounds with Rpn11 inh; recombinant MMP-2, FRET peptide cleavage fluorescence; inhibition, % at 20 µM; 1,900 compounds, 4% hits;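 further: human MMP-2 activated beforehand with APMA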
Target sequence (P08253 whole entry, looked up): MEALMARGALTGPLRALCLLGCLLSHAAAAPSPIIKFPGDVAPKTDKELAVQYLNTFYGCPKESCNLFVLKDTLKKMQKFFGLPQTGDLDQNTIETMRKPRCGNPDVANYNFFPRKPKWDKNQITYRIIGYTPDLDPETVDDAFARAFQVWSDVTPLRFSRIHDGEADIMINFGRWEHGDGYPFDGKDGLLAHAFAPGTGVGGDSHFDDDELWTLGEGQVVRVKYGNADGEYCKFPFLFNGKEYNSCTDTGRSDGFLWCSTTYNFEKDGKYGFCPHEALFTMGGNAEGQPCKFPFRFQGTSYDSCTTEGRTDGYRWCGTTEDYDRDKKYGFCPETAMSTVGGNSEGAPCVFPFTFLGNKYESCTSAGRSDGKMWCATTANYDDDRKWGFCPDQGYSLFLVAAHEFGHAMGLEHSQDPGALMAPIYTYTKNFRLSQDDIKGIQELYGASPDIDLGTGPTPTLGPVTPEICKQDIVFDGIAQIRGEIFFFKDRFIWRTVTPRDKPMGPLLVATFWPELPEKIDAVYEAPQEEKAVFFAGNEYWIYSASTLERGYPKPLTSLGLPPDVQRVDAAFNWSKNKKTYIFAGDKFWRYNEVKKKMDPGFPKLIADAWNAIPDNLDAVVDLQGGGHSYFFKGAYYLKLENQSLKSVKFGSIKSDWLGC
Thrombin FP: bovine thrombin protease inhibition, confirmation, counter-screen for Rpn11 inhibitor project, biochemical, fluorescence polarization, single concentration | AID 602333, 2012 | inhibition, % at 20 µM | 1,900 compounds, 13% hits | shares compounds with Rpn11 inh | bovine thrombin cleavage of Ub4-pepOG;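 active means mean inhibition at least 40% at 20 µM, or signal 3 deviations below plate average, so some actives read negative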
CSN deneddyl val: Csn5 deneddylation inhibitors, confirmation, biochemical, fluorescence polarization, single concentration, SCF-Nedd8OG substrate | shares compounds with CSN deneddyl inh | Csn5 deneddylation of SCF-Nedd8OG, 90 min | inhibition, % at 16.6 µM | 540 compounds, 62% hits | AID 720654, 2013; in the data active means inhibition above about 50%
MMP-2 counter-2: MMP-2 protease inhibition counter-screen, confirmation, counter-screen for CSN deneddylation inhibitor project, biochemical, fluorescence, single concentration | shares compounds with CSN deneddyl inh | recombinant MMP-2, FRET substrate fluorescence, 60 min | inhibition, % at 16.6 µM | 540 compounds, 33% hits | AID 720655, 2013;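 active means corrected plate-normalized z-score of 5 or more, or -5 or less, or inhibition of 15% or more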
Thrombin counter: thrombin (bovine) inhibition, counter-screen for CSN hits | shares compounds with CSN deneddyl inh | bovine thrombin cleavage of Ub4-pepOG, fluorescence polarization | inhibition, % at 16.6 µM | 540 compounds, 49% hits | AID 720656;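 active means inhibition at or above a set limit, with a fluorescence interference ratio between 0.5 and a set maximum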
Large screens that a line does not name were inactive (follow-up assays come after a bar, where shown); ! = not confirmed by another sample. Hits are enriched below; roughly 2.4% of the tested compounds scored in any of these assays. Unless noted, no stated cut-off is given here; in the data, active means inhibition above about 40%; inactive means the rest.

CCN1CCN(Cc2ccc(NC(=O)c3cc(NC(=O)c4cncc(-c5ccc(C#N)cc5)c4)cc(OC)c3)cc2C(F)(F)F)CC1	CSN deneddyl inh 138!, HNF4A DNA FP 45!, Rpn11 inh 64 | Rpn11 inh conf 56 | MMP-2 counter-1 inactive | Thrombin FP 60 | CSN deneddyl val inactive | MMP-2 counter-2 17 | Thrombin counter inactive
Cc1[nH]n(-c2ccc([N+](=O)[O-])cc2)c(=O)c1C=NCCc1c(C)[nH]c2ccccc12	none
COc1ccc(OC)c(Nc2cc3ccccc3c(=O)[nH]2)c1	none
Cc1cc(/C=C2\SC(=S)NC2=O)c(C)n1C	CSN deneddyl inh 76, HNF4A DNA FP 44, Rpn11 inh 130 | Rpn11 inh conf 121 | MMP-2 counter-1 inactive | Thrombin FP 91 | CSN deneddyl val 53 | MMP-2 counter-2 24 | Thrombin counter 39
O=C(CCCN1C(=O)/C(=C/c2ccco2)SC1=S)Nc1cccc(C(=O)O)c1	CSN deneddyl inh 45, Rpn11 inh 37 | Rpn11 inh conf inactive | MMP-2 counter-1 45 | Thrombin FP inactive | CSN deneddyl val 80 | MMP-2 counter-2 25 | Thrombin counter inactive
CCC1=NN2C(=N)/C(=C\c3ccc(SCc4ccco4)o3)C(=O)N=C2S1	CSN deneddyl inh 78, Rpn11 inh 80 | Rpn11 inh conf inactive | MMP-2 counter-1 inactive | Thrombin FP inactive | CSN deneddyl val inactive | MMP-2 counter-2 16 | Thrombin counter 17
O=C(N/N=C/c1cc(Cl)ccc1O)c1ccc(Br)cc1	CSN deneddyl inh 44, Rpn11 inh 166 | Rpn11 inh conf 177 | MMP-2 counter-1 inactive | Thrombin FP inactive | CSN deneddyl val inactive | MMP-2 counter-2 39 | Thrombin counter 16
Cc1ccc(NC(=O)Cn2c(=O)c(C)nc3ccccc32)cc1	none
Cc1cccc(OCc2nnc(SCC(=O)NCC3CCCO3)n2C)c1 (stereo unspecified)	none
Cc1cc(/C=C2\SC(=S)NC2=O)c(C)n1-c1ccccc1	CSN deneddyl inh 40, HNF4A DNA FP 75, Rpn11 inh 109 | Rpn11 inh conf 77 | MMP-2 counter-1 inactive | Thrombin FP 60 | CSN deneddyl val 61 | MMP-2 counter-2 23 | Thrombin counter 31
O=C(N/N=C/C=C/c1ccc([N+](=O)[O-])cc1)c1cccs1	CSN deneddyl inh 56, HNF4A DNA FP 56, Rpn11 inh active | Rpn11 inh conf 113 | MMP-2 counter-1 45 | Thrombin FP 41 | MMP-2 counter-2 59 | Thrombin counter 30
C[C@@H]1CN([C@@H](C)CO)C(=O)c2cccc(NC(=O)Nc3ccc(F)cc3)c2O[C@@H]1CN(C)Cc1ccc(Oc2ccccc2)cc1	none
O=C(/C=C/c1ccco1)Nc1cccc(C(=O)Nc2ccccc2C(=O)O)c1	CSN deneddyl inh 42, Rpn11 inh 70 | Rpn11 inh conf 57 | MMP-2 counter-1 inactive | Thrombin FP inactive | CSN deneddyl val 54 | MMP-2 counter-2 inactive | Thrombin counter inactive
O=C(CCCN1C(=O)/C(=C\c2ccco2)SC1=S)Nc1ccc(O)cc1C(=O)O	CSN deneddyl inh 48, Rpn11 inh 40 | Rpn11 inh conf inactive | MMP-2 counter-1 inactive | Thrombin FP inactive | CSN deneddyl val 66 | MMP-2 counter-2 24 | Thrombin counter 23
CC(=O)N1CCN(c2ccc(NC(=O)c3cccc(Cl)c3Cl)cc2)CC1	none
Cc1nc(SCc2nc3cc(Cl)c(F)cc3[nH]2)c2oc3ccccc3c2n1	CSN deneddyl inh 36, Rpn11 inh 75 | Rpn11 inh conf 64 | MMP-2 counter-1 inactive | Thrombin FP inactive | CSN deneddyl val 86 | MMP-2 counter-2 inactive | Thrombin counter inactive
CC(O)(c1ccc(F)c(F)c1)c1nc(-c2cc(F)cc(F)c2)cs1 (stereo unspecified)	none (no result: PREPL inh)
COc1ccc(C(=O)C[n+]2ccc3c(c2)nc(-c2ccccc2)n3C)cc1	none
O=C(NC(=S)Nc1ccccc1N1CCN(C(=O)c2ccccc2)CC1)c1cccs1	none
O=C(NCc1ccco1)c1ccc(Br)c(S(=O)(=O)N2CCCCC2)c1	none
COc1cc([N+](=O)[O-])cc(/C=C2/SC(=S)N(Cc3ccccc3)C2=O)c1O	CSN deneddyl inh 40, HNF4A DNA FP 42, Rpn11 inh 61 | Rpn11 inh conf 64 | MMP-2 counter-1 55 | Thrombin FP inactive | MMP-2 counter-2 inactive | Thrombin counter 44
CCOC(=O)c1sc2nc3c(SCC(=O)O)cc(C(=O)c4ccccc4O)cn3c(=O)c2c1C	CSN deneddyl inh 47, Rpn11 inh 100 | Rpn11 inh conf 45 | MMP-2 counter-1 inactive | Thrombin FP active | CSN deneddyl val 109 | MMP-2 counter-2 22 | Thrombin counter inactive
Cc1c2cnn(CC(=O)Nc3c(F)c(F)cc(F)c3F)c(=O)c2c(C)n1Cc1ccccc1F	CSN deneddyl inh 62, Rpn11 inh 86 | Rpn11 inh conf 134 | MMP-2 counter-1 inactive | Thrombin FP inactive | CSN deneddyl val inactive | MMP-2 counter-2 inactive | Thrombin counter inactive
